# TRPC4 inh: inhibitors of mouse TRPC4 channel, primary screen, Fluo4 calcium, HEK293 TRPC4beta/mu-opioid cells; B-score at 10 µM; DAMGO-evoked Fluo4 calcium flux; active compounds read low; AID 2247, 2010; Short transient receptor potential channel 4 (Mus musculus), Q9QUQ5; hit rate 0.39% among 300,000;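 active means B-score over 3 SD under the library average, no early fluorescence shift, positive overall ratio signal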
#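 Signal: kinetic Fluo4 fluorescence imaging of calcium influx. Material: stable TRPC4beta/mu-opioid receptor HEK293 cells. Probe or stimulus: DAMGO in two steps, submaximal then maximal.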
# TRPC6 act: mouse TRPC6 channel activators, primary screen, cell-based, HEK293, membrane potential dye; Short transient receptor potential channel 6 (Mus musculus), Q61143; HEK293-TRPC6 membrane potential dye fluorescence; active compounds read high; B-score at 10 µM; hit rate 0.13% among 310,000; AID 2550, 2010;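 active means B-score of the integrated fluorescence ratio above library mean plus 3 SD, and starting fluorescence ratio within library mean plus 5 SD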;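 further: higher score means more depolarization so channel activation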
# TRPC4 act: activators of mouse TRPC4 channel, primary screen, Fluo4 calcium, HEK293 TRPC4beta/mu-opioid cells. Short transient receptor potential channel 4 (Mus musculus), Q9QUQ5. Fluo4 calcium fluorescence; active compounds read high. B-score at 10 µM. hit rate 0.49% among 310,000. AID 2237, 2010;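 active means B-score above 5 SD of library B-scores, and initial fluorescence ratio not above library mean plus 5 SD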;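 further: positive B-score marks a calcium rise read as TRPC4 activation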
#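 Assay system: HEK293 stable line with TRPC4beta plus mu-opioid receptor; schedule: 45 min room-temperature Fluo4 loading, 110 s read; technique: kinetic Fluo4 calcium fluorescence; evaluation: integrated baseline-normalised fluorescence ratio, converted to per-well B score; controls: buffer (low) and maximal DAMGO (high)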
# TRPC4 PAM: positive allosteric modulators of TRPC4, primary screen, cell-based, mouse TRPC4beta, HEK293 mu-opioid, Fluo-4 calcium; Short transient receptor potential channel 4 (Mus musculus), Q9QUQ5; DAMGO EC20, Fluo-4 Ca2+ flux; active compounds read high; B-score at 10 µM; hit rate 0.42% among 310,000; AID 2227, 2009;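 active means B-score of calcium response area above 5 SD of library B-scores, with initial fluorescence ratio within 5 SD of library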;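 further: B-score of integrated fluorescence ratio over time as area under calcium response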
# TRPC6 inhibitor: mouse TRPC6 channel inhibitors, primary screen, cell-based, HEK293, membrane potential dye; Short transient receptor potential channel 6 (Mus musculus), Q61143; ACh-evoked depolarization; active compounds read low; B-score at 10 µM; hit rate 1.1% among 310,000;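 active means B-score under library mean minus 3 SD, initial fluorescence not abnormally high, positive integrated signal ratio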;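 further: B-score derived from integrated fluorescence ratio over the kinetic read; more negative B-score means stronger inhibition of depolarization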
# Active calls of the source: *; i = inactive; . = no result shown. Hits are enriched below; roughly 2.3% of the tested compounds scored in any of these assays.
SMILES,TRPC4 inh,TRPC6 act,TRPC4 act,TRPC4 PAM,TRPC6 inhibitor
CCCCn1c(N)c(N(CC(C)C)C(=O)COC(=O)Cc2c(C)nc3ccccc3c2C)c(=O)[nH]c1=O,i,i,i,i,i
Cn1c(NCc2ccccc2Cl)nc2ccccc21,i,i,i,i,i
CCCCn1c(N)c(N(CC(C)C)C(=O)c2cc3c(s2)CCCCC3)c(=O)[nH]c1=O,i,i,i,i,i
CCOC(=O)C1CN(S(=O)(=O)c2ccc(C)cc2)c2ccccc2O1 (stereo not given),i,i,i,i,i
O=C(Cn1cc([N+](=O)[O-])cn1)Nc1ccccn1,i,i,i,i,i
O=C(CCN1CCOCC1)N1CCCC(Nc2cccc(F)c2)C1 (stereo not given),i,i,i,i,i
COc1ccc(/C=C/C(=O)Oc2cc(O)cc(O)c2)cc1,-7*,i,i,i,i
COc1cccc(NC(=O)c2ccc(NCCCN3CC(C)CC(C)C3)c([N+](=O)[O-])c2)c1 (stereo not given),i,i,i,14*,i
OCC1(Cc2ccc(Cl)cc2)CCN(Cc2ccccc2F)CC1,-6*,i,i,i,i
Cc1ccc(C)c(CS(=O)(=O)c2cn(CC(=O)N3CCC(C)CC3)c3ccccc23)c1,i,i,i,i,i
Cc1nn(C)cc1C(=O)Nc1ccc2c(c1)OCCO2,i,i,i,i,i
COc1cc(OC)cc(C(=O)Nc2ccc3c(c2)CCCN3C(=O)c2cccs2)c1,i,i,i,i,i
Nc1c2c(nc3ccccc13)CCCC2,i,i,i,i,-5.3*
CN1CCN(S(=O)(=O)c2ccc(Cl)cc2)CC1,i,i,48*,i,i
CC(C)(C)OC(=O)N1CCC(c2cc(=O)n3[nH]cc(C(=O)Nc4ccc(F)c(Cl)c4)c3n2)CC1,i,i,i,i,i
COc1ccccc1N1CCN(C(=O)CSc2nc(C)c(C)c(=O)[nH]2)CC1,i,i,i,i,i
CCCc1cc(C(=O)Cc2ccc(C(=O)OCC)o2)c(O)cc1O,i,i,i,i,-5.5*
CCc1ccc(CNc2ccc3c(c2)ncn3CC)cc1,i,i,i,i,-5*
CCOC(=O)[C@@H]1CCN(Cc2ccccc2)C[C@H]1c1ccccc1,-7*,i,i,i,i
CCN1CCN(c2c(Cl)cccc2NC(=O)c2ccco2)CC1,i,i,65*,i,i
Cn1c(CNc2ccc(Cl)cc2)nc2ccccc21,i,i,i,i,i
N#C/C(=C\c1ccc(O)cc1)c1nc2ccccc2o1,i,i,i,i,i
CN1CCCC(OC(=O)c2cccc(Br)c2)C1 (stereo not given),i,i,58*,i,i
O=C1C(Cl)=C(Nc2cccc(O)c2)C(=O)N1Cc1ccccc1,i,i,i,74*,i
CSc1ccccc1C(=O)NCC(c1ccco1)N(C)C (stereo not given),i,i,i,i,i
SMILES,TRPC4 inh,TRPC6 act,TRPC4 act,TRPC4 PAM,TRPC6 inhibitor
Cc1c(C(=O)OCC(C)(C)CN(C)C)oc2ccccc12,i,i,i,i,i
CCOC(=O)c1cc(C)sc1/N=C/C1=C(O)CCCC1=O,i,i,i,i,i
CCn1cc(CN2CCCC(C(=O)Nc3ccc(-c4nc5ccccc5[nH]4)cc3)C2)c(C)n1 (stereo not given),i,i,206*,i,i
COc1ccc(C2(C)NC(=O)N(CC(=O)Nc3ccc(C)cc3Br)C2=O)cc1OC (stereo not given),i,i,i,i,i
CC(=O)Nc1ccc(/C=N/NC(=O)c2cccc(S(=O)(=O)N3CCOCC3)c2)cc1,i,i,i,i,i
O=C(CSc1nc2[nH]ncc2c(=O)n1-c1ccccc1Br)NCc1ccccc1Cl,-6*,i,i,i,i
CC[C@@H](C)[C@H](CNC)NC[C@@H](Cc1cccc2ccccc12)NCCc1cccc(C(F)(F)F)c1,i,i,97*,i,i
N[C@@H](Cc1ccccc1)C(=O)N1CCC(C(=O)N[C@@H](Cc2c[nH]c3ccccc23)C(=O)O)CC1,-6*,i,i,i,i
CCCCN(CC)CCCNC(=O)Cn1nc(Cc2ccncc2)c2ccccc2c1=O,i,i,133*,i,i
Cc1ccc2cc(CN(CCCN3CCOCC3)C(c3nnnn3Cc3ccco3)C(C)C)c(=O)[nH]c2c1C (stereo not given),-9*,i,i,i,i
Cc1ccc(NS(=O)(=O)c2ccc(C(=O)N3CC(C)OC(C)C3)cc2)cc1 (stereo not given),i,i,53*,i,i
O=C(CCCN=C1NS(=O)(=O)c2ccccc21)OCC(=O)c1ccc(F)cc1,i,i,48*,i,i
COC(=O)c1c(NC(=O)COC(=O)CC(NC(C)=O)c2ccccc2)sc(C)c1C (stereo not given),i,i,i,i,i
Cc1ccc2nc(Cl)c3cc(C(=O)N(CCN(C)C)Cc4ccco4)sc3c2c1,i,i,54*,i,i
O=C(NC1CCCN(Cc2ccc(Cl)cc2)C1)c1ccnc(Cl)c1 (stereo not given),i,i,i,i,i
Cc1ccc(C2(CCNC(C)c3cccs3)CCOC(C(C)C)C2)cc1 (stereo not given),i,i,44*,i,i
CN(C)c1ccc(/C=C/c2cccc[n+]2[O-])cc1,i,i,i,i,i
CCN(c1ccccc1)S(=O)(=O)c1ccc(C(=O)N(CCCN(C)C)c2nc3cc4c(cc3s2)OCO4)cc1,i,i,168*,i,i
CS(=O)(=O)c1ccc(Cl)c(NC(=O)c2cc(S(=O)(=O)N3CCOCC3)ccc2N2CCCC2)c1,i,i,i,i,i
